This is an account of results in ChEMBL document CHEMBL1132569.

Test [1] addresses T1, Muscarinic acetylcholine receptor M4 (Homo sapiens) (UniProt P08173).
T1 sequence (whole entry): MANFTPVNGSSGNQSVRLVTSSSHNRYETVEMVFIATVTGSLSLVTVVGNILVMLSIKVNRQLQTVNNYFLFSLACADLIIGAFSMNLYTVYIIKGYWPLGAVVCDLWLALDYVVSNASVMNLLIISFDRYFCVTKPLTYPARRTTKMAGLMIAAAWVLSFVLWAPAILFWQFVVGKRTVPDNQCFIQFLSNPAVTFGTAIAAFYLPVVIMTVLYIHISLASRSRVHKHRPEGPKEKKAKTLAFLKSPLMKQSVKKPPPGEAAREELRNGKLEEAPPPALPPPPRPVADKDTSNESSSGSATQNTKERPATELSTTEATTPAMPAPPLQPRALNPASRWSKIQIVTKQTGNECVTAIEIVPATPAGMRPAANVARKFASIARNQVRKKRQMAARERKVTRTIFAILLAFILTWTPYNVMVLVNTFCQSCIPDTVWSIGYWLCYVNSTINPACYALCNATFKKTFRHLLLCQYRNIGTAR
Kind of test: Binding affinity at the NMS liganded human muscarinic acetylcholine receptor M4 was estimated as log affinity (log1/M). The procedure, abridged: (§1)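 Equilibrium runs were ≥2 h with 2 × 10⁻⁴ M GTP and 0.1–0.7 nM ³H-NMS. Nonspecific binding was defined with 10⁻⁶ M QNB, and bound ligand was filtered and counted. Log affinities came from semiquantitative plus off-rate, quantitative equilibrium, or nonequilibrium assays, fitted by nonlinear least squares to the allosteric ternary complex model.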

Test [2] has as its target T1, Muscarinic acetylcholine receptor M4 (Homo sapiens). Kind of test: Binding affinity at the unliganded human muscarinic acetylcholine receptor M4 was estimated as log affinity (log1/M). The procedure, abridged:
as §1

Test [3] shares this target. Kind of test: Cooperativity with NMS at human muscarinic acetylcholine receptor M4. The procedure, abridged: (§2)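 Equilibrium ³H-NMS binding in CHO membranes expressing human m1–m5 receptors was measured with and without ACh, alone and with three agent concentrations. Data were converted to affinity ratios, meaning apparent primary-ligand affinity with agent divided by affinity without it.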

Test [4] has the same target. Kind of test: Cooperativity with acetylcholine at human muscarinic acetylcholine receptor M4. The procedure, abridged:
as §2

In test [5] the target is Muscarinic acetylcholine receptor M3 (Homo sapiens) (UniProt P20309). In words: Cooperativity with NMS at human muscarinic acetylcholine receptor M3. In a few lines: as §2
The target is the same in test [6]. Kind of test: Cooperativity with acetylcholine at human muscarinic acetylcholine receptor M3. The procedure, abridged:
as §2

Test [7] shares this target. Kind of test: Binding affinity at the NMS liganded human muscarinic acetylcholine receptor M3 was estimated as log affinity (log1/M). The procedure, abridged: as §1
Test [8] has the same target. In words: Binding affinity at the unliganded human muscarinic acetylcholine receptor M3 was estimated as log affinity (log1/M). The procedure, abridged:
as §1

In test [9] the target is T2, Muscarinic acetylcholine receptor M5 (Homo sapiens) (UniProt P08912).
T2 sequence (whole entry): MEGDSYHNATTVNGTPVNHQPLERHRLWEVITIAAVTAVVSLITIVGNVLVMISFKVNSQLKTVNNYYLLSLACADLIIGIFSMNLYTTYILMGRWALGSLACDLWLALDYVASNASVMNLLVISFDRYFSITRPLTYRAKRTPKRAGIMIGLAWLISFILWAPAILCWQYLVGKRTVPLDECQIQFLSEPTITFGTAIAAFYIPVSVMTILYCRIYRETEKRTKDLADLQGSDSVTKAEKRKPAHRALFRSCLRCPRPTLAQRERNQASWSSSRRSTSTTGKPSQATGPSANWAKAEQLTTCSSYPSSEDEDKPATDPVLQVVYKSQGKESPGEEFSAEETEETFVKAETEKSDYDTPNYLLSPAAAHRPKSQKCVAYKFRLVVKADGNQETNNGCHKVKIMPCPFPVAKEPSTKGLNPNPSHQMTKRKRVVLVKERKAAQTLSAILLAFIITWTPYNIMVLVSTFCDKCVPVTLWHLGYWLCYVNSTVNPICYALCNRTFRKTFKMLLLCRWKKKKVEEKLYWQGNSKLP
In words: Binding affinity at the NMS liganded human muscarinic acetylcholine receptor M5 was estimated as log affinity (log1/M). In a few lines:
as §1

The target of test [10] is T2, Muscarinic acetylcholine receptor M5 (Homo sapiens). Kind of test: Binding affinity at the unliganded Muscarinic acetylcholine receptor M5 was estimated as log affinity (log1/M). The procedure, abridged:
as §1

Test [11] has the same target. Kind of test: Cooperativity with NMS at Muscarinic acetylcholine receptor M5. The procedure, abridged: as §2
Test [12] has the same target. In words: Cooperativity with acetylcholine at Muscarinic acetylcholine receptor M5. The procedure, abridged:
as §2

In test [13] the target is T3, Muscarinic acetylcholine receptor M2 (Homo sapiens) (UniProt P08172).
T3 sequence (whole entry): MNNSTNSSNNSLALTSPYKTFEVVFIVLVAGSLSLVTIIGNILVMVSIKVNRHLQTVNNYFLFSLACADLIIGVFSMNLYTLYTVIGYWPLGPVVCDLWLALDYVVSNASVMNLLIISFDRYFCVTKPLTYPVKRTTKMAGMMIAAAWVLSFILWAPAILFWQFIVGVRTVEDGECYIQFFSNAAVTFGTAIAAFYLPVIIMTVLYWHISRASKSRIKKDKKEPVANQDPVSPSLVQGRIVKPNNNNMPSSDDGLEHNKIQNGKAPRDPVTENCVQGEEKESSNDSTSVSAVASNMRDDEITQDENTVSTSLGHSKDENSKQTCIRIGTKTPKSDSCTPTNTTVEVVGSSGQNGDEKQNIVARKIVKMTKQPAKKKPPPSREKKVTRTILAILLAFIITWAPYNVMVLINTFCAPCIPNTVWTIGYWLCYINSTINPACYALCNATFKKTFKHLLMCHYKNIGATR
Kind of test: Binding affinity at the NMS liganded human muscarinic acetylcholine receptor M2 was estimated as log affinity (log1/M). The procedure, abridged: as §1

Test [14] addresses T3, Muscarinic acetylcholine receptor M2 (Homo sapiens). In words: Binding affinity at the unliganded human muscarinic acetylcholine receptor M2 was estimated as log affinity (log1/M). In a few lines:
as §1

Test [15] has the same target. Kind of test: Cooperativity with NMS at human muscarinic acetylcholine receptor M2. In a few lines:
as §2

Test [16] has the same target. In words: Cooperativity with acetylcholine at human muscarinic acetylcholine receptor M2. In a few lines: as §2
Test [17] concerns the target T4, Muscarinic acetylcholine receptor M1 (Homo sapiens) (UniProt P11229).
T4 sequence (whole entry): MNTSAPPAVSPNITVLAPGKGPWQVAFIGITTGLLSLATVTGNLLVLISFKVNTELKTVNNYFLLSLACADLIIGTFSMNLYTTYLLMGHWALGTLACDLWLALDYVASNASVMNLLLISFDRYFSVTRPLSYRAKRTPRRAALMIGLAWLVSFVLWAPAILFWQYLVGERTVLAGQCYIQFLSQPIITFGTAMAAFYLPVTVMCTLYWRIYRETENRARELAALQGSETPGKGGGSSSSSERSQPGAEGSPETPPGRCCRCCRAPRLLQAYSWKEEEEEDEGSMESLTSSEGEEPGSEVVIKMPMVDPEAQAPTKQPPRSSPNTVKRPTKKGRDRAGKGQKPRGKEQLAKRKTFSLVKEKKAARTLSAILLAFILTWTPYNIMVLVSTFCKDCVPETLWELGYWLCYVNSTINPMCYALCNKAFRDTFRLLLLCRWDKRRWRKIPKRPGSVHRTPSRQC
Kind of test: Binding affinity at the NMS liganded human muscarinic acetylcholine receptor M1 was estimated as log affinity (log1/M). The procedure, abridged: as §1

For test [18], the target named is T4, Muscarinic acetylcholine receptor M1 (Homo sapiens). In words: Binding affinity at the unliganded human muscarinic acetylcholine receptor M1 was estimated as log affinity (log1/M). In a few lines: as §1
Test [19] has the same target. In words: Cooperativity with NMS at human muscarinic acetylcholine receptor M1. The procedure, abridged:
as §2

For test [20] the target is unchanged. Kind of test: Cooperativity with acetylcholine at human muscarinic acetylcholine receptor M1. The procedure, abridged:
as §2

Sequence of Muscarinic acetylcholine receptor M3 (Homo sapiens) (P20309 whole entry, looked up): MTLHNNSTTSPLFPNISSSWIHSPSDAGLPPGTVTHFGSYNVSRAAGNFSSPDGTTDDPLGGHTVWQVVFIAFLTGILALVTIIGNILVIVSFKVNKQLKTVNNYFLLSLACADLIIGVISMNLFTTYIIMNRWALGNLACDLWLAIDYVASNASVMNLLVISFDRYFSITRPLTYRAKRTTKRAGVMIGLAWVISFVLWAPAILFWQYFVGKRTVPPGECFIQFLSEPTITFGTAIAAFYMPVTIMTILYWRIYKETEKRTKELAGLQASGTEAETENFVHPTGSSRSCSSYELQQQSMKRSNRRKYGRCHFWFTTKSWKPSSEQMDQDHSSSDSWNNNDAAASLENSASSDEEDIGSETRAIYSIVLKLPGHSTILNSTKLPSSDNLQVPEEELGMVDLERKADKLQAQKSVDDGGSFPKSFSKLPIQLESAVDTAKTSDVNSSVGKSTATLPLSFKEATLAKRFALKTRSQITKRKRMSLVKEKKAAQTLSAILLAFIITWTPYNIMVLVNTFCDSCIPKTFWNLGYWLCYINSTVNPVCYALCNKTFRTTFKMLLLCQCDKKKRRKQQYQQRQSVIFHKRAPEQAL

As for `COc1cc2c(cc1OC)[C@@]13CC[N+]4(N)CC5=CCO[C@H]6CC(=O)N2[C@H]1[C@H]6[C@H]5C[C@@H]34` (some centres undefined), the Affinity in test [1] was 4.2; in test [2] it was below 4; in test [7], 3.9; in test [8], 3.8; in [9], 3.3; in test [10], 3.6. Moreover, the Affinity was 4.2 in [13], below 4 in test [14], 3.8 in test [17] and 3.8 in test [18]. For the same compound, the Cooperativity is 2 in [3]; 0.8 in [4]; 1.19 in test [5]; above 2 in test [6]; 0.8 in test [11]; 0.8 in [12]. In addition, the Cooperativity was 2 in test [15], 0.8 in test [16], 1.19 in test [19] and 0.8 in test [20].

Consider `COc1cc2c(cc1OC)[C@@]13CC[N+]4([O-])CC5=CCO[C@H]6CC(=O)N2[C@H]1[C@H]6[C@H]5C[C@@H]34` (some centres undefined), for which the Affinity in [1] is 3.7; in test [2] it was 3.7; in [7], 2.8; in [8], 2.8; in test [9], 2.7; in test [10], 2.5. The Affinity in test [13] was 3.3; in test [14], 2.7; in test [17], 3.6; in test [18], 3.4. Further, the Cooperativity is 1.19 in test [3]; 2 in test [4]; 1.19 in test [5]; above 2 in test [6]; 2 in test [11]; 0.8 in [12]. Further, the Cooperativity was above 2 in test [15], 0.8 in test [16], 2 in test [19] and 1.19 in test [20].

Consider `COc1cc2c(cc1OC)[C@@]13CC[N+]4(C)CC5=CCO[C@H]6CC(=O)N2[C@H]1[C@H]6[C@H]5C[C@@H]34` (some centres undefined), for which the Affinity in test [1] is 4.4; in test [2], 4.3; in test [7] it was 3.6; in test [8], 3.5; in [9], 2.9; in test [10], 3.3. In addition, the Affinity is 4.5 in test [13], 4 in test [14], 4 in [17] and 4 in test [18]. The Cooperativity in test [3] is 1.19; in test [4] it was 0.8; in test [5], 1.19; in test [6], 2; in test [11], 0.8; in test [12] it was below 0.2. In addition, the Cooperativity in [15] was above 2; in test [16], 0.8; in [19] it was 1.19; in test [20], 0.8.

For `COc1cc2c(cc1OC)[C@@]13CC[N+]4(CCl)CC5=CCO[C@H]6CC(=O)N2[C@H]1[C@H]6[C@H]5C[C@@H]34` (some centres undefined), the Affinity in [1] was 4.3; in test [2], 4.3; in test [7] it was 3.3; in test [8] it was 3.7; in [9], 3.3; in [10], 3.7. Besides, the Affinity is 4.4 in test [13], 4.2 in test [14], 4.1 in test [17] and 4.4 in [18]. For the same compound, the Cooperativity in test [3] is 1.19; in [4], 1.19; in test [5] it was 0.2; in [6] it was above 0.2; in [11] it was 0.2; in [12], below 0.2. For the same compound, the Cooperativity in [15] was 2; in test [16], below 0.2; in test [19], 0.2; in test [20], 0.2.

Take `COc1cc2c(cc1OC)[C@@]13CCN4CC5=CCO[C@H]6CC(=O)N2[C@H]1[C@H]6[C@H]5C[C@H]43`: the Affinity in test [1] was 4.5; in test [2] it was 4.8; in [7], 2.9; in test [8], 3.5; in test [9] it was 3.3; in test [10] it was 4.3. The Affinity in test [13] is 4.7; in test [14], 4.5; in test [17], 4.5; in [18], 4.6. For the same compound, the Cooperativity in test [3] is 0.8; in [4] it was 0.8; in test [5] it was 0.8; in test [6], 0.8; in test [11], below 0.2; in test [12], below 0.2. Moreover, the Cooperativity in test [15] worked out at 2; in [16], 0.8; in test [19] it was 1.19; in test [20], 2.

Consider `C=CC[N+]12CC[C@@]34c5cc(OC)c(OC)cc5N5C(=O)C[C@@H]6OCC=C(C1)[C@H](C[C@@H]32)[C@@H]6[C@H]54` (some centres undefined), for which the Affinity was 4.6 in test [1]; 4.5 in test [2]; 3.5 in [7]; 3.8 in test [8]; 3.8 in [10]; 4.7 in test [13]. Besides, the values for the Affinity in test [14], in test [17] and in [18] were 4.5, 4.2 and 4.4, respectively. The Cooperativity stood at 1.19 in test [3]; 0.8 in test [4]; 0.8 in test [5]; 2 in [6]; 1.19 in test [11]; 0.8 in test [12]. The Cooperativity turned out to be 2 in test [15], 0.8 in test [16], 0.8 in test [19] and 0.8 in [20].
